Active and inactive are the calls of the source. The calls are words filed in the database; no cut-off is given here.
Legend:
[1] = target: T1, Glucagon-like peptide 1 receptor (Homo sapiens, UniProt P43220); assay: Positive allosteric modulator activity at human GLP-1R expressed in PSC-HEK293 cells assessed as potentiation of GLP-1(7-36)NH2-induced cAMP accumulation incubated for 30 mins by HTRF cAMP assay relative to control; assay type: functional, cell-based
[2] = target: Vasoactive intestinal polypeptide receptor 2 (Homo sapiens) (UniProt P41587); assay: Activity at human VIPR expressed in PSC-HEK293 cells incubated for 30 mins by HTRF cAMP assay
Chain of Vasoactive intestinal polypeptide receptor 2 (Homo sapiens) (P41587 whole entry, looked up): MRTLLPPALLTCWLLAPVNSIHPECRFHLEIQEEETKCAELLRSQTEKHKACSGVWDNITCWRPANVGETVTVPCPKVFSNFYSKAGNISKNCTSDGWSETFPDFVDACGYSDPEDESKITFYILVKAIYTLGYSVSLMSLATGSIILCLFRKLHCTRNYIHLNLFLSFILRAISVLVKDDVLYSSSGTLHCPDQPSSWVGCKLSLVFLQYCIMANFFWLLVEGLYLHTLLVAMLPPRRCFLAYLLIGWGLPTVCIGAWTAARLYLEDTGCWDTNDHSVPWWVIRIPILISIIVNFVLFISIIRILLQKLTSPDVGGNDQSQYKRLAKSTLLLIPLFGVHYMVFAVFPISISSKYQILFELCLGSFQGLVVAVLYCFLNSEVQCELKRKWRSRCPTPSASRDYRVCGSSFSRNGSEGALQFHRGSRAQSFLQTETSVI

[3] = target: T2, Glucagon-like peptide 1 receptor (Mus musculus) (UniProt O35659); assay: Positive allosteric modulator activity at GLP-1R in mouse MIN6-c4 cells assessed as effect on glucose-mediated increase in intracellular Ca2+ level by FLIPR assay relative to control; assay type: functional, cell-based
T2 sequence (whole entry): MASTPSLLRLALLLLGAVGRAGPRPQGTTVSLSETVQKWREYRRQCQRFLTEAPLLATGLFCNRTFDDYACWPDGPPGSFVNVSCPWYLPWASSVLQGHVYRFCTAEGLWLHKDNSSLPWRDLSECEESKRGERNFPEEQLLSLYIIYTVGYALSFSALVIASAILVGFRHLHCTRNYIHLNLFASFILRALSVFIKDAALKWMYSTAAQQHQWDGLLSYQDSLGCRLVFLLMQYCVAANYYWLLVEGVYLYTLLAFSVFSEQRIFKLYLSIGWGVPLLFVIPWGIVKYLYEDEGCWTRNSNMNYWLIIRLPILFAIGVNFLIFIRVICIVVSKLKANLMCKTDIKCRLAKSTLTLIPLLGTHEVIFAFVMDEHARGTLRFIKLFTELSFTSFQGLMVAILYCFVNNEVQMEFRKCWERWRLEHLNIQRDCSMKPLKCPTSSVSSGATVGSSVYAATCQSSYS

[4] = species: Rattus norvegicus; assay: Improvement in GLP1(9-36)NH2-mediated glucose-stimulated insulin secretion in dispersed rat pancreatic islets at <10 uM incubated for 2 hrs by ELISA; assay type: functional
Outline: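 Dispersed rat islets pre-incubated 1 h in Krebs-Ringer (5.6 mM glucose), then 2 h at 37 °C at 15 mM glucose with GLP1(9-36)NH2 1, 10 or 100 nM ± compound 1 µM, DMSO vehicle. Supernatant insulin measured by HTRF-based ELISA, expressed as % of total insulin and n-fold vs respective control; N≥9 per condition.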

[5] = target: T1, Glucagon-like peptide 1 receptor; assay: Positive allosteric modulator activity at human GLP-1R expressed in PSC-HEK293 cells assessed as potentiation of cAMP accumulation incubated for 30 mins by HTRF cAMP assay
[6] = target: T3, Solute carrier organic anion transporter family member 1B3 (Homo sapiens, UniProt Q9NPD5); assay: Substrate activity at human OATP1B3 expressed in HEK293 cells assessed as increase in compound uptake at 1 uM LC-MS/MS analysis; assay type: ADME, cell-based; conditions: hek293, 1 µM, TDE = time-dependent effect
T3 sequence (Q9NPD5 whole entry): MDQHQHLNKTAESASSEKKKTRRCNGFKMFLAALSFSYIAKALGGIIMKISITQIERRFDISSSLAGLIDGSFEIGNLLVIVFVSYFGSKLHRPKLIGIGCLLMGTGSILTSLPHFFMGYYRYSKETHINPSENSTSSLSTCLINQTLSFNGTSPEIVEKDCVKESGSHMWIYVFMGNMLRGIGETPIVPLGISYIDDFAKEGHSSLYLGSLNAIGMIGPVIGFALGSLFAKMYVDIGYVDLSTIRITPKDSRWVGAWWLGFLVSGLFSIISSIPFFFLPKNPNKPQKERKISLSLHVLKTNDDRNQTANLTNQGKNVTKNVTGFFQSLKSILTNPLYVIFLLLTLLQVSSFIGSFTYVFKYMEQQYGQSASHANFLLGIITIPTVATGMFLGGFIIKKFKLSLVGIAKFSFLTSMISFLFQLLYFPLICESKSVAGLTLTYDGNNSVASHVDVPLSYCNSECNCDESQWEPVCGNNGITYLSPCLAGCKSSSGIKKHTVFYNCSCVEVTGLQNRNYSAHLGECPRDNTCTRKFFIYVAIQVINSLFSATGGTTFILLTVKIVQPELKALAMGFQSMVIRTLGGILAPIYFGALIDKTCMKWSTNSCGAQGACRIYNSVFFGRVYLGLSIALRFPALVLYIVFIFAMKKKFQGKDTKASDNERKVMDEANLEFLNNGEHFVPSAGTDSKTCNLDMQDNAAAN
Outline: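 HEK-TR cells overexpressing hOATP1B1 or hOATP1B3, run in parallel with control HEK-TR cells, seeded at 1 x 10⁵ cells/well one day before. Time-dependent uptake of 1 μM compound in HBSS at 37 °C, quadruplicates. Uptake stopped with ice-cold buffer, cells washed, lysed and quantified by LC-MS/MS. Uptake ratio calculated against the control cells.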

[7] = Volume of distribution at steady state in C57Bl6 mouse at 3 mg/kg, iv administered as single dose measured up to 24 hrs ESI-LC/MS-MS analysis; assay type: ADME, organism-based; conditions: in vivo, read-out: Vdss
Outline: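 Single dose of 3 mg/kg i.v. in water/Glycoferol/Cremophor solution to female C57Bl6 mice (n=24) or male Wistar rats (n=3). In rats, rifampicin 40 mg/kg p.o. was given 2 h before dosing where indicated. Plasma sampled at 0.083–24 h. ESI-LC/MS-MS after acetonitrile precipitation. Non-compartmental analysis.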

[8] = system: Mus musculus; assay: Suppression of blood glucose concentration in ob/ob C57Bl/6J mouse model of T2DM at 30 mg/kg, po in absence of OATP/MRP2 inhibitor rifampicin and/or GLP1(9-36)NH2 by oral glucose-tolerance test; assay type: functional, organism-based
Outline: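 Male ob/ob mice aged 10–11 weeks, n=7, randomised on blood glucose and fasted overnight. Rifampicin 60 mg/kg p.o. 2.5 h before the oGTT, compound 30 mg/kg p.o. 1 h before, GLP1(9-36)NH2 i.p. 15 min before, each given as indicated. Glucose 2 g/kg orally. Tail-vein glucose by glucometer at 0, 15, 30, 60 and 90 min.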

[9] = Efflux ratio in human Caco2/TC7 cells at pH 7.4 in presence of 0.5% BSA; assay type: ADME, cell-based; conditions: Caco-2, pH 7.4
Outline: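 Efflux in Caco-2/TC7 cells under isocratic conditions, pH 7.4 and 0.5% BSA in both compartments, compound 2 µM, with and without cyclosporine A as efflux inhibitor; LC-MS/MS analysis.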

T1 sequence (P43220 whole entry): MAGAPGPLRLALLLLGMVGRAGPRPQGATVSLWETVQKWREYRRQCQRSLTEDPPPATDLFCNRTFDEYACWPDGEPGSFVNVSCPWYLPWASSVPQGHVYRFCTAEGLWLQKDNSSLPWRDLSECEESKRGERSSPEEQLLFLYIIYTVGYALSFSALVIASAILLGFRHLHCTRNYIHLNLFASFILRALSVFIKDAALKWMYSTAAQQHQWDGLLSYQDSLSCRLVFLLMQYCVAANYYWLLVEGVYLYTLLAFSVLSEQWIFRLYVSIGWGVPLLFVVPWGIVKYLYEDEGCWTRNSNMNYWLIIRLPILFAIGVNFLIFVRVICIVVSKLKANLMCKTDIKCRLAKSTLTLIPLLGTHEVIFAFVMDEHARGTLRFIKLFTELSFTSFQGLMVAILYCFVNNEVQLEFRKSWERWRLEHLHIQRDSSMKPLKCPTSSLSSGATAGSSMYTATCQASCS

With `CC(O)CCN1C[C@H]2c3c(c4ccccc4n3C(=O)OC(C)(C)C)C[C@@H](C1=O)N2C(=O)CC1CCC(F)(F)CC1` (stereo partly drawn) the Activity [1] was “inactive”, the Activity [2] was “inactive” and the fold change (FC) [3] was 0.9. For the same compound, the Activity [4] was “Active” and the Activity [5] was “inactive”.
With `CC(C)(C)OC(=O)n1c2c(c3ccccc31)C[C@H]1C(=O)N3C[C@@H](CC(=O)O)C[C@H]3[C@@H]2N1C(=O)CC1CCC(F)(F)CC1` the Activity [6] was “Tde”, the Activity [1] was “inactive” and the Activity [2] was “inactive”. For the same compound, the fold change (FC) [3] was 1.2, the Vd [7] was 0.934 L/kg and the Activity [5] was “inactive”. For the same compound, the Activity [8] was “inactive” and the efflux ratio [9] was 247.

— ChEMBL document CHEMBL4354813, “Design, Synthesis, and Pharmacological Evaluation of Potent Positive Allosteric Modulators of the Glucagon-like Peptide-1 Receptor (GLP-1R)” (J Med Chem, 2020)
